Reference: ChEMBL document CHEMBL1759898, “Synthesis of 5-arylated N-arylthiazole-2-amines as potential skeletal muscle cell differentiation promoters” (Bioorg Med Chem Lett, 2011)
Calls of active or inactive are those of the source. No cut-off for these calls is given here.

Legend:
Format in all cases: functional, cell-based
C2C12 [1] = assay: Induction of cell differentiation in mouse C2C12 cells assessed as myotube formation at 5 uM
How it was run: (§1)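 C2C12 myoblasts grown 2 days in growth medium to about 70% confluence, then differentiation induced by serum reduction in differentiation medium containing compound at 5 µM final (from 20 mM DMSO stock). Controls received equal DMSO. Incubation at 37 °C for 7 days, medium changed at days 3 and 5. Myotube morphology was photographed under the microscope at 3, 5 and 7 days. Duplicates, four controls.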

C2C12 [2] = assay: Induction of cell differentiation in mouse C2C12 cells assessed as myotube formation at 5 uM after 5 days; how it was run: as §1
C2C12 [3] = assay: Induction of cell differentiation in mouse C2C12 cells assessed as myotube formation at 5 uM after 3 days; how it was run: as §1
C2C12 [4] = assay: Induction of cell differentiation in mouse C2C12 cells assessed as myotube formation at 5 uM after 7 days; how it was run: as §1

Row | SMILES | Activity (C2C12 [1]) | also measured
1 | CCOC(=O)c1ccc(-c2cnc(N(Cc3ccccc3)c3ccccc3)s2)cc1 | Active | 
2 | Cc1ccccc1-c1cnc(N(Cc2ccccc2)c2ccccc2)s1 | inactive | 
3 | O=[N+]([O-])c1ccc(-c2cnc(N(Cc3ccccc3)c3ccccc3)s2)cc1 | inactive | 
4 | c1ccc(CN(c2ccccc2)c2ncc(-c3ccccc3)s2)cc1 | Active | 
5 | Fc1ncccc1-c1cnc(N(Cc2ccccc2)c2ccccc2)s1 | Active | 
6 | O=[N+]([O-])c1cccc(-c2cnc(N(Cc3ccccc3)c3ccccc3)s2)c1 | Active | 
7 | c1ccc(CN(c2ccccc2)c2ncc(-c3cccs3)s2)cc1 | Active | Activity (C2C12 [2]): Active; Activity (C2C12 [3]): Active; Activity (C2C12 [4]): Active
8 | Fc1ccc(-c2cnc(N(Cc3ccccc3)c3ccccc3)s2)cc1 | Active | 
9 | Cc1ccc(-c2cnc(N(Cc3ccccc3)c3ccccc3)s2)cc1 | inactive | 
